EP2 mod: EP2 receptor modulators, cAMP readout, primary screen, cell-based, HTRF cAMP, PGE2 stimulation; Prostaglandin E2 receptor EP2 subtype (Homo sapiens), P43116; EP2-expressing cells, cAMP HTRF FRET, PGE2 co-stimulation; induction, % at 25 µM; hit rate 0.83% among 260,000;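 active = compounds whose cAMP rise, as percent of the full-agonist control response, exceeds 60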;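 note: rat C6 glioma line stably carrying human EP2 under a CMV promoter; the protocol text gives 20 µM as final concentration; 100% = response of wells given 1 µM PGE2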
EP2 antag: human EP2 receptor antagonists, primary screen, TR-FRET cAMP, C6 glioma cells | hit rate 0.52% among 260,000 | Prostaglandin E2 receptor EP2 subtype (Homo sapiens), P43116 | inhibition, % at 25 µM | C6 glioma cells expressing human EP2; cells stimulated with saturating PGE2;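 active = percent inhibition above 40 after rounding to a whole number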;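 note: rat C6 glioma host cells with rolipram phosphodiesterase inhibitor present; the protocol text gives 20 µM as final concentration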
NPY-Y2 PAM-ag: NPY-Y2 potentiators or agonists, primary screen, cell-based; cells expressing NPY-Y2, potentiator/agonist read-out; hit rate 0.45% among 220,000; AID 1359, 2008; activation, % at 3.6 µM; Neuropeptide Y receptor type 2 (Homo sapiens), P49146; in the data active = activation above about 27%;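 note: cells stimulated with NPY near EC25 plus isoproterenol at EC100; 0% = vehicle plus submaximal agonist and 100% = vehicle plus saturating agonist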
NPY Y2 blocker: NPY-Y2 receptor antagonists, primary screen, cell-based. Neuropeptide Y receptor type 2 (Homo sapiens), P49146. NPY-Y2 expressing cells, antagonist mode. inhibition, % at 2.7 µM. hit rate 0.99% among 140,000. AID 793, 2007; in the data active = inhibition above about 17%;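 note: 0% = vehicle with agonist challenge and 100% = reference antagonist with challenge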
NPY Y1 blocker: NPY-Y1 receptor antagonists, primary screen, cell-based; Neuropeptide Y receptor type 1 (Homo sapiens), P25929; HEK293-CNG Y1 cells, membrane potential fluorescence; NPY at EC95, then isoproterenol; inhibition, % at 3.6 µM; hit rate 1% among 200,000; AID 1040, 2008;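 active = inhibition above the campaign mean inhibition of all tested compounds plus 3 SD, cut at about 20% in these data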;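 note: 0% = DMSO wells given NPY plus isoproterenol and 100% = isoproterenol alone without NPY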
Target sequence (P25929 whole entry, looked up): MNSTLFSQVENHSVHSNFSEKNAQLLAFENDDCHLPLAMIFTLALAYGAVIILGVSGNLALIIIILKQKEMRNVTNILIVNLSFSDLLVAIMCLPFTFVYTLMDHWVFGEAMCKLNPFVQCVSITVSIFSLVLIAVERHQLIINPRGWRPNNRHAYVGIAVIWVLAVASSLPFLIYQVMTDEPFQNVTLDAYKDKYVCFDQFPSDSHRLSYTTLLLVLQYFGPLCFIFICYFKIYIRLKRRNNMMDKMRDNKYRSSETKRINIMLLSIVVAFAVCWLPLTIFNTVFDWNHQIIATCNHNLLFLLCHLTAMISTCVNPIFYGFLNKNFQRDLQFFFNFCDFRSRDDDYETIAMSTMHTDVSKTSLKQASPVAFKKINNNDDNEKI
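Assay system: HEK293 Y1/CNG channel cell line; Doses: single compound dose of 3.6 µM, 0.4% DMSO; Timing: dye 3 h, compound 60 min room temperature, stimulation 45 min; Technique: Membrane-potential fluorescent dye readout; Measure: % inhibition of NPY effect.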
NPY1 pot ag: NPY-Y1 receptor potentiators or agonists, primary screen, cell-based; Neuropeptide Y receptor type 1 (Homo sapiens), P25929; NPY-Y1 expressing cells, potentiator/agonist activation; activation, % at 3.6 µM; hit rate 0.37% among 220,000; AID 1304, 2008; in the data active = activation above about 33%, passing the limit was not always enough;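 note: cells stimulated with NPY at EC10 then isoproterenol at EC100; 0% = low agonist plus stimulus and 100% = saturating agonist plus stimulus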
Starred values were filed as active, the others as inactive; / = no result given; ! = a repeat was not active. Compounds with a hit are over-represented: about 2.8% of the library has one in this group of screens.

SMILES	EP2 mod	EP2 antag	NPY-Y2 PAM-ag	NPY Y2 blocker	NPY Y1 blocker	NPY1 pot ag
Cc1cnc(C(=O)N2CCc3c([nH]c4ccccc34)C2c2ccc(F)cc2)cn1 (centres undefined)	26.4	1.4	-5.1	/	1.1	14.7
O=C(c1ccccc1)c1ccccc1NC(=O)C1CCCN1Cc1ccccc1 (centres undefined)	72.8*	7.1	-13.2	/	/	-5.2
CCC1CCc2c(sc(N)c2C(N)=O)C1 (centres undefined)	-11.8	4.5	0.8	2.4	3.1	2.5
CCOc1cc2c(cc1CN1CCC(NC(C)=O)(c3ccc(F)cc3)CC1)OCO2	5.0	5.8	/	/	/	/
CS(=O)(=O)c1ccccc1C(=O)Nc1nc2ccccc2[nH]1	-1.7	108.5*	6.8	/	/	14.3
CCCOc1cccc(/C(O)=C2/C(=O)C(=O)N(CCN(C)C)C2c2cccnc2)c1 (centres undefined)	21.7	11.1	/	/	/	/
O=S(=O)(c1ccc(-n2cnnn2)cc1)N(C1CCCCC1)C1CCCCC1	64.4*	4.7	6.7	0.9	0.8	-11.7
CC(=O)SC(C[N+](=O)[O-])c1cn(C(C)=O)c2ccccc12 (centres undefined)	-9.1	80.9*	-10.9	-1.1	-4.9	-18.9
Cc1cc(-c2ccco2)n(-c2ccccc2)n1	7.6	6.9	100.8*	3.2	-15.0	105.2*
CCOc1ccc2cc3c(N)c(C(=O)N4CCOCC4)sc3nc2c1	-26.8	30.6	/	/	/	/
O=C(N/N=C/c1ccccc1)c1ccc(N2CCOCC2)c([N+](=O)[O-])c1	14.8	4.0	-3.7	3.1	7.1	0.4
Cn1cccc1-c1nc2ccc(NC(=O)c3cccs3)cc2[nH]1	-12.2	47.6*	-2.1	-0.3	-5.5	-4.3
CCSc1nnc(NC(=O)NC(CC)(C(F)(F)F)C(F)(F)F)s1	-9.6	15.8	22.9	0.4	0.6	47.0*
CN(C)CCOC(c1ccccc1)c1ccccc1	20.3	7.0	101.3*!	2.5	0.9	107.5*!
C=CCc1ccccc1OCC(O)CN1CCN(c2ccc(OC)cc2)CC1 (centres undefined)	26.1	1.2	80.3*	3.7	-15.2	90.7*
COC(=O)C(C)(N)Cc1ccc(O)cc1 (centres undefined)	10.2	10.7	/	/	/	/
CCCCSc1nc(C)nc2c1c(=O)n(C)c(=O)n2C	62.7*	9.8	3.6	-0.5	0.1	3.0
COc1ccccc1OC(=O)c1cc(S(=O)(=O)N2CCOCC2)ccc1Cl	25.2	9.5	/	/	/	/
CC1=CC(C)(C)n2c(O)c(N=NC(N)=S)c3c(C)c(C)cc1c32	-9.8	1.6	-0.3	/	/	39.6
O=S(=O)(c1ccc(S(=O)(=O)N2CCC(O)CC2)cc1)N1CCCCCC1	6.8	9.2	/	/	/	/
CCOC(=O)C(=CNc1ccc(C(F)(F)F)cc1Cl)C(=O)OCC	68.6*	5.9	-28.4	/	/	-25.6
O=c1oc2c3c4c(cc2s1)CCCN4CCC3	73.4*	3.5	-3.0	3.8	-2.5	17.8
CCOC(=O)C(C)n1ncc2cccn2c1=O (centres undefined)	0.1	3.6	/	/	/	/
COC(=O)c1c(NC(=O)C(C)C)sc(C(=O)Nc2ccccc2)c1C	-8.2	7.2	/	/	/	/
S=C(Nc1ccc2c(c1)Cc1ccccc1-2)Nc1ccc2c(c1)Cc1ccccc1-2	-14.3	55.3*	/	/	/	/
SMILES	EP2 mod	EP2 antag	NPY-Y2 PAM-ag	NPY Y2 blocker	NPY Y1 blocker	NPY1 pot ag
NNC(=O)CNC(c1ccccc1)c1cc(Br)ccc1NC(=O)c1ccc(Br)cc1 (centres undefined)	8.8	10.3	3.1	0.9	5.5	5.8
Cc1nn(-c2ccccc2)c2sc(C(=O)N(CC(=O)NC3CCCCC3)Cc3ccco3)cc12	-1.1	16.3	/	/	/	/
CN(C)c1ncc(CN2CCC(O)(c3ccc(F)cc3)CC2)cn1	-23.9	4.5	/	/	/	/
CN1CCN(CC(=O)N2c3ccccc3Sc3cc4ccccc4cc32)CC1	-10.1	44.8*	/	/	/	/
CN(C(=O)COc1ccccc1C(=O)NCCOc1ccccc1)c1ccccc1	-67.4	89.5*	-5.3	4.3	2.0	-80.1
COc1ccc(NC(=O)N(Cc2ccc(Cl)cc2)Cc2cc3cccc(C)c3[nH]c2=O)cc1	25.4	9.7	/	/	/	/
Cc1ccc(C)c2[nH]c(=O)c(C(c3nnnn3CCc3ccccc3)N3CCCCC3)cc12 (centres undefined)	84.6*	10.8	/	/	/	/
CCOC(=O)c1ccccc1NC(=O)N1CCn2c(C)ccc2C1CC (centres undefined)	64.1*	0.5	1.4	8.8	3.7	-19.8
CC[C@H](Cn1nc(-c2cccs2)ccc1=O)NC(=O)Cc1nonc1C	4.7	/	/	/	/	/
CCCCNc1nc(-c2ccccc2)cc(C(F)(F)F)c1C(N)=O	64.2*	11.8	-0.3	4.3	-1.7	13.7
CCOc1ccc(-c2[nH]nc3c2C(c2ccc(O)c(OCC)c2)C(C#N)=C(N)O3)cc1 (centres undefined)	-30.1	13.4	/	/	/	/
CCOC(=O)CCc1c(C)c2ccc(OCC)c(C)c2oc1=O	22.9	6.4	-10.8	29.0*	33.2*	-15.6
Cc1ccc(Cn2c(=N)n(CC(O)COc3ccccc3)c3ccccc32)cc1 (centres undefined)	-21.8	-4.7	-24.7	33.7*	35.6*	-57.4
CCSc1cc(N2CCCC2)nc(-c2ccccc2)n1	64.0*	7.4	-3.1	4.5	3.5	-9.5
O=[N+]([O-])c1ccc(/C=N/Nc2ccc3ccccc3c2)o1	-60.9	11.8	65.6*	-10.2	-19.2	76.4*
Cc1ccccc1CSc1nnc(-c2cccs2)n1Cc1ccco1	14.5	3.4	-6.9	24.2*	22.7*	-4.5
O=C(NCCn1nc(-c2ccco2)ccc1=O)C1CCCCC1	-8.8	8.0	/	/	/	/
CC(C)C(NC(=O)c1ccccc1Cl)c1n[nH]c(=S)n1C (centres undefined)	-7.1	10.1	/	/	/	/
COc1ccc(-c2ocnc2C(=O)NCCc2ccccc2F)cc1	-29.6	/	/	/	/	/
COc1ccc(OC)c(CN(Cc2cnc(N)nc2)CC2CCCO2)c1 (centres undefined)	18.1	8.0	/	/	/	/
O=C1C=CC(=O)N1c1ccc(OC(F)F)cc1	-61.9	108.6*	2.5	-0.2	1.8	1.2
CCc1ccc2nc(SCC(=O)N3c4ccccc4CC3C)c(C#N)cc2c1 (centres undefined)	64.3*	8.6	/	/	/	/
Cc1ccc(/C=C/c2nnc(-c3cccc(C)c3)o2)cc1	30.9	6.0	3.0	3.9	8.8	-8.6

Screening data: PubChem, several laboratories
